Screening data: PubChem BioAssay, several laboratories
An excerpt weighted towards active compounds, which were near 1.7% of everything screened.
CASP6 VEID inh = inhibitors of human caspase-6; inhibition, % at 12.5 µM; purified caspase-6, Z-VEID-R110 cleavage fluorescence; 0.53% of 350,000 active;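 active = mean inhibition across replicates at least about 35%, with every replicate also reaching that limit, limit read from the data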;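 also: 0% = median of neutral control wells and 100% = no fluorescence left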
Target sequence (P55212 24-179 limits assumed): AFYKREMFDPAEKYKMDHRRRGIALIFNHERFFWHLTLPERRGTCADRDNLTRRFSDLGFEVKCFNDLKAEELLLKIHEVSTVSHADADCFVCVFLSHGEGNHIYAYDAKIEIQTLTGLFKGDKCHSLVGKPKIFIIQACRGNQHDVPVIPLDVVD
Target sequence (P55212 194-293 limits assumed): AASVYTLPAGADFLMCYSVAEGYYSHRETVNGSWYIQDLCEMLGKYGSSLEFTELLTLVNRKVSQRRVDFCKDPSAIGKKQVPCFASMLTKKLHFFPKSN
DNMT1 block = blocks human DNA methyltransferase DNMT1. AID 588458. inhibition (reported as % activation of signal), % at 10 µM. 0.83% of 360,000 active. DNMT1 molecular beacon, Hinp1I cleavage, fluorescence; in the data active = inhibition above about 50%
SUMO1 PPI mod = modulators of human SUMO1-mediated protein-protein interactions; P63165; SUMO1 binding to a labelled peptide, TR-FRET, 1 h; inhibition, % at 20 µM; 0.33% of 360,000 active; AID 602429; in the data active = inhibition above about 37%
LMPTP inh = LMPTP (human) inhibition. P24666. recombinant LMPTP-A, OMFP fluorogenic substrate, fluorescence intensity. inhibition, % at 20 µM. 0.22% of 360,000 active;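 active = compounds that cut the enzyme signal by at least half of the control window in the single-dose screen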;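 also: plate controls were DMSO wells with enzyme plus substrate for no effect and substrate without enzyme for full effect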
Target sequence (P24666 whole entry, looked up): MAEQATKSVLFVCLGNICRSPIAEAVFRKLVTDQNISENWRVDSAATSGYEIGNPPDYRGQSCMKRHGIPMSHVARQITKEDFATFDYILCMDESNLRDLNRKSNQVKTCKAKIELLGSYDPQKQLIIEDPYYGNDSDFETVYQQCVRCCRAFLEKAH
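Test system – LMPTP-A phosphatase enzyme · Quantity – 0.625 nM LMPTP-A final · Reagent – OMFP substrate, 400 µM final · Dosing – one test concentration per compound, 20 µM, with 3% DMSO overall · Timing – 50 min enzyme reaction at room temperature, protected from light · Detection – fluorescence intensity · Controls – substrate-only low control, DMSO enzyme-plus-substrate high control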
STEP block = inhibitors of human striatal-enriched phosphatase STEP | 0.25% of 360,000 active | AID 588621 | recombinant STEP, OMFP fluorogenic substrate, fluorescence | inhibition, % at 20 µM | P54829;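 active = inhibition at 20 µM, scaled per plate between control wells, above about 37%, limit read from the data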;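 also: 0% = DMSO with enzyme and substrate and 100% = substrate only without enzyme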
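Test system: STEP tyrosine phosphatase / Reagent: OMFP at 25 µM / Doses: 20 µM, 1% DMSO / Read-out: percent inhibition scaled to no-enzyme and uninhibited-enzyme controls, plate-pattern corrected / Detection: FITC-channel fluorescence of OMFP product / Medium: Bis-Tris buffer pH 6.0, 2.5 mM DTT, 0.005% Tween 20 / Schedule: 20 min at room temperature, dark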
Scp1 inh = blocks human Scp-1 phosphatase activity | Q9GZU7 | Recombinant Scp1, phosphopeptide, malachite green phosphate absorbance | inhibition, % at 20 µM | 0.88% of 340,000 active;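 active = inhibition above about 50% at 20 µM, limit read from the data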;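 also: plate controls were DMSO wells with enzyme for no effect and wells lacking enzyme for full effect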
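Material – SCP-1 phosphatase catalytic domain, residues 76-261 · Buffer or medium – Acidic Tris acetate buffer with magnesium and detergent · Also added – Phospho 17-mer peptide substrate · Compound – single 20 µM dose, 1% DMSO · Times – 45 min room-temperature reaction, 5 min colour, 30 min stabiliser · Technique – Phosphate-binding colour reagent, absorbance read at 630 nm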
* marks the source's active call; other numbers are inactive results; nt = not tested or not shown.

SMILES	CASP6 VEID inh	DNMT1 block	SUMO1 PPI mod	LMPTP inh	STEP block	Scp1 inh
O=C(NCc1ccccc1OC(F)(F)F)C1CCC(=O)N(Cc2cccc(F)c2)C1 (stereo unspecified)	2.5	-0.3	5.3	-1.0	-3.4	-10.2
COc1ccc(-c2ccc(-c3cc(=O)oc4cc(OC)c(OC)c(OC)c34)cc2)cc1F	-1.5	-2.8	-9.8	4.1	0.7	-6.6
CC(=O)CSc1nc(-c2cccs2)c(C#N)c(=O)[nH]1	8.9	0.5	3.2	-1.6	2.2	-2.2
O=Cc1ccc(Oc2ccc(F)cc2)nc1	-1.3	0.2	-1.1	-1.1	-2.0	-9.6
O=C(CSc1ccc2c(c1)OCCO2)NCc1ccccc1	38.0*	1.6	1.5	0.2	0.1	-23.9
Cc1cc(N/N=C/c2ccccc2O)nc(-c2ccccc2O)n1	nt	2.1	42.3*	-0.5	-1.0	-10.3
Nc1c(C(=O)NCc2ccco2)sc2nc3c(cc12)C(=O)CCC3	25.1	0.5	5.7	13.2	1.3	74.2*
O=C(NCCN1C(=O)S/C(=C\c2ccc(Cl)cc2Cl)C1=O)C1=COCCO1	38.6*	3.1	-25.7	0.9	2.4	3.9
CN1N=C(N)c2cn(C3OC(COP(=O)(O)O)C(O)C3O)c3ncnc1c23 (stereo unspecified)	46.0*	2.3	-4.1	-1.7	0.4	2.2
COC(=O)[C@H]1[C@H](CO)[C@H]2Cn3c(ccc(-c4ccncc4)c3=O)[C@H]2N1CC1CCCCC1	-2.2	nt	nt	nt	nt	nt
COc1ccc2c(C#N)c3ccccn3c2c1	61.9*	-1.6	-9.7	2.0	-0.1	-9.4
CC(=O)c1c(C)[nH]c(C(=O)OCC(=O)N2CCc3ccccc32)c1C	nt	50.1*	-4.6	-0.3	-3.7	5.7
COC(=O)c1ccc(Nc2cc(C)nc(-c3ccccc3O)n2)cc1	nt	3.5	58.8*	3.0	-3.6	3.8
CC(=O)N(C1=C(N2CCOCC2)C(=O)c2ccccc2C1=O)c1ccc(C(=O)O)cc1	70.4*	2.0	-26.7	0.6	1.7	0.2
O=C(/C(=N/N=C/c1ccc(O)c(O)c1)c1ccccc1)c1ccccc1	44.3*	-13.6	-5.4	2.3	-3.0	-8.0
CC(=O)Nc1ccc(S(=O)(=O)N2CCN(c3nc(NC4CCCC4)c4ccccc4n3)CC2)cc1	nt	-10.0	-1.0	63.0*	3.3	7.1
Cc1ccc(S(=O)(=O)N2CCN(CC(=O)Nc3ccnn3C3CCCC3)CC2)cc1	39.5*	0.1	1.5	-1.3	-1.0	3.2
COc1ccc(S(=O)(=O)N(C)c2ccc(C(=O)NCc3ccccn3)cc2)cc1	-2.5	0.3	-2.4	0.3	0.4	-9.5
COC(=O)Nc1nnc(Cc2ccc(Cl)cc2)s1	nt	-0.5	1.5	0.0	2.1	-15.4
CCCCSc1nnc(-c2ccc(C)cc2)n1C	nt	3.4	0.4	-4.2	-1.9	-2.2
CCOC(=O)C1=C(C)N=c2sc(=Cc3cc(Cl)c(OCC(=O)O)c(Cl)c3)c(=O)n2C1c1cccc(OC)c1 (stereo unspecified)	37.6*	12.7	5.4	1.7	4.1	nt
COc1ccc(S(=O)(=O)c2c(O)c3ccc(C(=O)Nc4ccccc4Cl)cc3[nH]c2=O)cc1	-1.8	2.0	23.1	-2.2	2.9	-0.9
Cc1[nH]c(SCC(=O)Nc2cc(C(N)=O)cc(C(N)=O)c2)nc1Cc1ccccc1	-2.8	3.6	12.6	-0.8	-0.5	-3.8
C[C@H](CO)N1C[C@H](C)[C@@H](CN(C)S(=O)(=O)c2ccc(F)cc2)Oc2ccc(NS(C)(=O)=O)cc2CC1=O	43.7*	nt	nt	nt	nt	nt
Cc1cccc(C(=O)NCCN2CCCC2)c1	nt	-0.4	-1.4	0.9	0.5	-4.6
Cc1ccc(S(=O)(=O)n2nccc2-c2c(-c3ccc(Cl)cc3)noc2C)cc1	-1.9	2.5	-1.3	4.0	0.5	-12.5
CCc1nn2c(=O)cc(COc3ccc(/C=C4\C(=N)N5N=C(C)SC5=NC4=O)cc3)nc2s1	6.6	59.1*	24.1	4.8	2.0	33.2
Cc1ccc(/C=C(\C#N)C(=O)NCC2CCCO2)o1 (stereo unspecified)	4.3	-3.8	-10.2	0.2	0.6	1.2
